Experimental data collected from several papers.
Protocols differ between the studies behind these lines.
Target: Serine/threonine-protein kinase PAK 2 (PAK2, Homo sapiens, UniProt Q13177)

| Compound | assay | conditions | measurement | result |
| --- | --- | --- | --- | --- |
| O=C1NC(=O)c2cc(Nc3ccc(F)cc3)c(Nc3ccc(F)cc3)cc21 | cell-free assay | 0.5 µM | remaining signal | 98.5% |
| CS(=O)(=O)N1CCCC(NC(=O)[C@H](CCC2CCCCC2)NC(=O)c2ccc(CNC(=O)c3cnc4ccccn34)cc2)C1 (some centres unmarked) | cell-free assay, competition with immobilised ligand | 0.1 µM | remaining binding | 93% |
| CN1CC(Oc2cnc(C#N)cc2-c2ccn3nc(NC(=O)C4CC4)cc3c2)C1 | enzyme activity, inhibitor | 1 µM | inhibition | -7% |
| CSc1cccnc1N1CCN(Cc2nc3ccccc3[nH]2)CC1 | cell-free assay, competition with immobilised ligand | 1 µM | remaining binding | 100% |
| Cc1sc(C(=O)NC2COC2)cc1-n1cc(NC(=O)Nc2c(F)cccc2Cl)cn1 | enzyme activity, inhibitor | 10 µM | remaining activity | 106% |
| FC(F)c1nc2ccccc2n1-c1nc(N2CCOCC2)nc(N2CCOCC2)n1 | enzyme activity, inhibitor | 10 µM | remaining activity | 100% |
| Nc1ncnc2occ(-c3ccc(NC(=O)Nc4cc(C(F)(F)F)ccc4F)cc3)c12 | cell-free assay, inhibitor | 20 µM | remaining signal | 60% |
| Nc1cnc(N2CCc3cc(S(=O)(=O)Nc4c(F)cc(Cl)cc4F)cc(N4CCCC4=O)c32)nc1 | cell-free assay, competition with immobilised ligand | 1 µM | remaining binding | 78% |
| CC(C)(C)c1nc2c(s1)c1nc(N)ncc1c1ccc(NS(=O)(=O)c3c(F)cccc3F)c(F)c12 | enzyme activity, inhibitor, radiometric | 1 µM | remaining activity | 102% |
| CN([C@@H]1CCc2c(CC(=O)O)c3ccccc3n2C1)S(=O)(=O)c1ccc(F)cc1 | cell-free assay, competition with immobilised ligand | 1 µM | remaining binding | 100% |
| CNc1cccc2cc(C(=O)Nc3ccc(C(=O)O)cc3)c(=O)[nH]c12 | enzyme activity, inhibitor | 10 µM | inhibition | 20% |
| O=C1CCc2cc(Nc3cc(OC4CCOCC4)c([N+](=O)[O-])cc3Cl)ccc2N1 | cell-free assay, competition with immobilised ligand | 1 µM | remaining binding | 96% |
| CCN(CC)CCNC(=O)c1c(C)[nH]c(/C=C2\C(=O)Nc3ccc(F)cc32)c1C | enzyme activity, inhibitor | 10 µM | inhibition | 8% |
| Cc1cnc(NC2CCOCC2)nc1-n1cnc(C(=O)NC(CN)c2cc(F)cc(Cl)c2)c1 (centres unmarked) | enzyme activity, inhibitor, radiometric | 1 µM | remaining activity | 77% |
| CNCc1ccc(-c2cc(-c3nc(-c4ccc(S(=O)(=O)C(C)C)cc4)cnc3N)on2)cc1 | enzyme activity, inhibitor | 2 µM | inhibition | 6% |
| CC(C)(O)[C@H]1CC[C@H](Nc2ccc3ncc(-c4cccc(C(F)(F)F)c4)n3n2)CC1 | enzyme activity, inhibitor | 1 µM | remaining activity | 93.4% |
| FC(F)(F)Oc1cccc(-c2cnc3ccc(-c4ccncc4)nn23)c1 | enzyme activity, inhibitor, radiometric | 1 µM | activity vs control | 95% |
| COc1cc2ncnc(Nc3ccc(F)c(Cl)c3)c2cc1OCCCN1CCOCC1 | cell-free assay | 0.5 µM | remaining signal | 100% |
| C[C@H](NC(=O)c1cnc2n1[C@](C)(Cc1ccc(C#N)cc1)C(=O)N2c1cc(Cl)c(F)c(Cl)c1)C(=O)NC1(c2ccccn2)CC1 | cell-free assay, competition with immobilised ligand | 1 µM | remaining binding | 92% |
| COc1cc2ncnc(Nc3ccc(Oc4ccccc4)c(C)c3C)c2cc1OC | enzyme activity, inhibitor | 1 µM | inhibition | 7% |
| Cc1cc(NC(=O)c2cccc(S(F)(F)(F)(F)F)c2)cc(-n2ccn3nc(-c4cccnc4)cc23)c1 | cell-free assay, competition with immobilised ligand | 1 µM | remaining binding | 100% |
| O=C(CSc1nc2nccnc2c(=O)n1CCc1ccccc1)Nc1nccs1 | enzyme activity, inhibitor | 10 µM | inhibition | 1% |
| CCCS(=O)(=O)Nc1ccc(F)c(C(=O)c2c[nH]c3ncc(-c4ccc(Cl)cc4)cc23)c1F | enzyme activity, inhibitor | 1 µM | inhibition | < 10% |
